pIC50: −log10 of the molar value. One block for each compound: values may come before it.
Legend:
[1] = Cytotoxicity against mouse Hepa-1c1c7 cells after 48 hrs by MTT assay; assay type: cell-based; settings: hepa-1c1c7, 48 h
In short: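 Murine hepatoma cells in α-MEM with 10% heat- and charcoal-treated fetal calf serum, passages 6–17; MTT read-out as for the cancer lines but with 48 h compound exposure. Highest concentration tested 25 µM. IC50 from survival-versus-concentration curve; mean and SD, n = 3.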

[2] = biological target: NAD(P)H dehydrogenase [quinone] 1 (Mus musculus) (UniProt Q64669); assay: Induction of NQO1 activity in mouse Hepa-1c1c7 cells assessed as induction ratio at 2.5 uM after 48 hrs by MTT assay relative to control; assay type: cell-based
In short: (§1)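 Hepa1c1c7 cells, 10,000 per well, 24 h, were then treated 48 h (DMSO ≤0.5%). Digitonin/EDTA lysates were assayed for menadione-dependent MTT-formazan formation using a G6P/G6PDH NADPH-generating mix with FAD at pH 7.4. The reaction ran 5 min, was stopped with dicoumarol, and read at A590. Degree of induction = (A test − blank)/(A control − blank). Ratios were read off the induction–concentration plot at the EROD test concentration.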

CYP1A1 [3] = biological target: T1, CYP1A1 (Mus musculus, UniProt P00184); assay: Induction of CYP1A1 activity in mouse Hepa-1c1c7 cells assessed as induction ratio at 2.5 uM after 48 hrs by EROD assay relative to control; assay type: ADME, cell-based
T1 sequence (P00184 whole entry): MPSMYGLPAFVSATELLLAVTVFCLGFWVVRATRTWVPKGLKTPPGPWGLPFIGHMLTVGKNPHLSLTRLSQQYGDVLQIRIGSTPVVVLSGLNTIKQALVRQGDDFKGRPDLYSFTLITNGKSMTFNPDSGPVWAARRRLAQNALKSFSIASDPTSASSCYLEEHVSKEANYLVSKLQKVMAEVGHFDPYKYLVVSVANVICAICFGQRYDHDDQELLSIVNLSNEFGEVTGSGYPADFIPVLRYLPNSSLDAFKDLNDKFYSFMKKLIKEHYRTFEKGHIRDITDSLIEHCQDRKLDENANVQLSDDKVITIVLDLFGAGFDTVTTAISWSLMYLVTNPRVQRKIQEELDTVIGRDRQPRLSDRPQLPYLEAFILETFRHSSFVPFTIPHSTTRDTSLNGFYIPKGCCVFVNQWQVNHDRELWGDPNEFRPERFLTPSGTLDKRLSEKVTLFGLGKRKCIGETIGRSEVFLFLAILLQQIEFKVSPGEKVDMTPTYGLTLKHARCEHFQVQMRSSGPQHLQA
In short: (§2)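 Hepa1c1c7 cells were seeded at 10,000 per well and grown 24 h. They were then exposed 48 h to compound (final DMSO 0.5% v/v) at about 4 × the NQO1 CD. After a PBS wash, cells got 5 µM 7-ethoxyresorufin plus 2 mM salicylamide in medium, 37 °C, 40 min. Resorufin was read at ex 530/em 590 nm, corrected for compound fluorescence. Ratio = (F treated − blank)/(F DMSO control − blank); mean ± SD, n = 3.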

CYP1A1 [4] = biological target: T1, CYP1A1; assay: Induction of CYP1A1 activity in mouse Hepa-1c1c7 cells assessed as induction ratio at 5 uM after 48 hrs by EROD assay relative to control; assay type: ADME, cell-based; in short: as §2
[5] = biological target: NAD(P)H dehydrogenase [quinone] 1 (Mus musculus) (UniProt Q64669); assay: Induction of NQO1 activity in mouse Hepa-1c1c7 cells assessed as induction ratio at 5 uM after 48 hrs by MTT assay relative to control; assay type: cell-based; in short: as §1
[6] = biological target: NAD(P)H dehydrogenase [quinone] 1 (Mus musculus) (UniProt Q64669); assay: Induction of NQO1 activity in mouse Hepa-1c1c7 cells assessed as induction ratio at 1 uM after 48 hrs by MTT assay relative to control; assay type: cell-based; in short: as §1
CYP1A1 [7] = biological target: T1, CYP1A1; assay: Induction of CYP1A1 activity in mouse Hepa-1c1c7 cells assessed as induction ratio at 1 uM after 48 hrs by EROD assay relative to control; assay type: ADME, cell-based
In short: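 About 10,000 Hepa1c1c7 cells/well cultured 24 h, then compound (0.5% DMSO final) for 48 h, at roughly 4 × the concentration doubling NQO1 activity. After PBS wash, cells given 5 µM 7-ethoxyresorufin plus 2 mM salicylamide, 37 °C, 40 min; resorufin fluorescence ex 530/em 590 nm, corrected for compound fluorescence. Ratio = (treated − blank)/(DMSO control − blank); mean ± SD, n = 3.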

CYP1A1 [8] = biological target: T1, CYP1A1; assay: Induction of CYP1A1 activity in mouse Hepa-1c1c7 cells assessed as induction ratio at 20 uM after 48 hrs by EROD assay relative to control; assay type: ADME, cell-based; in short: as §2
[9] = biological target: NAD(P)H dehydrogenase [quinone] 1 (Mus musculus) (UniProt Q64669); assay: Induction of NQO1 activity in mouse Hepa-1c1c7 cells assessed as induction ratio at 20 uM after 48 hrs by MTT assay relative to control; assay type: cell-based; in short: as §1
CYP1A1 [10] = biological target: T1, CYP1A1; assay: Induction of CYP1A1 activity in mouse Hepa-1c1c7 cells assessed as induction ratio at 7.5 uM after 48 hrs by EROD assay relative to control; assay type: ADME, cell-based; in short: as §2
[11] = biological target: NAD(P)H dehydrogenase [quinone] 1 (Mus musculus) (UniProt Q64669); assay: Induction of NQO1 activity in mouse Hepa-1c1c7 cells assessed as induction ratio at 7.5 uM after 48 hrs by MTT assay relative to control; assay type: cell-based; in short: as §1
MCF7 [12] = assay: Selectivity ratio of IC50 for human CCL186 cells to IC50 for human MCF7 cells
In short: (§3)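 MTT assay. MCF7 and CCL186 cells were grown in EMEM/10% FBS, HCT116 in McCoy's 5A/10% FBS. Seeding was 10,000 (MCF7), 4000 (HCT116) and 5000 (CCL186) cells per well, 24 h. Compound exposure was 72 h, DMSO ≤1% final. MTT 0.5 mg/ml for 3 h, formazan dissolved in DMSO, A590. IC50 came from sigmoidal survival curves, with 3 separate occasions per concentration. Ratio = IC50 CCL186 / IC50 of the cancer line.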

MCF7 [13] = assay: Antiproliferative activity against human MCF7 cells after 72 hrs by MTT assay; assay type: functional, cell-based; settings: MCF7, 72 h
In short: (§4)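 Cells seeded at 10,000 (MCF7), 4000 (HCT116) or 5000 (CCL186) per well and grown 24 h; MCF7 and CCL186 in EMEM with pyruvate, glutamine, 10% FBS; HCT116 in McCoy's 5A with 10% FBS. Compounds from DMSO stocks (≤1% DMSO final), 72 h exposure; MTT 0.5 mg/ml for 3 h, formazan in DMSO read at 590 nm. IC50 from sigmoidal survival curve, three separate occasions.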

[14] = Selectivity ratio of IC50 for human CCL186 cells to IC50 for human HCT116 cells; assay type: ADME, cell-based, HCT-116; settings: CCL186 cells and HCT116 cells, read-out: Ratio IC50; in short: as §3
HCT-116 = assay: Antiproliferative activity against human HCT116 cells after 72 hrs by MTT assay; assay type: functional, cell-based; settings: HCT-116, 72 h; in short: as §4
[15] = Antiproliferative activity against human CCL186 cells after 72 hrs by MTT assay; assay type: cell-based; settings: CCL186, 72 h; in short: as §4

NAD(P)H dehydrogenase [quinone] 1 (Mus musculus), sequence (Q64669 whole entry): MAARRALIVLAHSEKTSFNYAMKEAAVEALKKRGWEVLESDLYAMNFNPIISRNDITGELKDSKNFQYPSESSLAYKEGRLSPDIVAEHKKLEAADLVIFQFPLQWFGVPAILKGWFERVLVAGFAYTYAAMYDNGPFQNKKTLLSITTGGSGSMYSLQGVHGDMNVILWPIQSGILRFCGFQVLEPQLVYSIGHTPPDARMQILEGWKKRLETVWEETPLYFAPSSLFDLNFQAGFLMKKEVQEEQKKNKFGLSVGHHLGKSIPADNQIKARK

Ratio [2]: 3.67 | fold induction at 48 h, 2.5 µM (CYP1A1 [3]): 1.06
SMILES: O=C1Nc2ccccc2/C1=C\c1ccc(Cl)cc1
IC50 [1]: 6.7 µM

fold induction at 48 h, 5 µM (CYP1A1 [4]): 1.66 | Ratio [5]: 4.45
SMILES: Cc1ccccc1/C=C1/C(=O)Nc2ccccc21
IC50 [1]: > 25 µM

fold induction at 48 h, 5 µM (CYP1A1 [4]): 1.08 | Ratio [5]: 2.64
SMILES: COc1ccc(/C=C2/C(=O)N(C)c3ccccc32)cc1O
IC50 [1]: 15.5 µM

Ratio [6]: 4.04 | fold induction at 48 h, 1 µM (CYP1A1 [7]): 1.08
SMILES: Cc1cccc(/C=C2/C(=O)Nc3ccccc32)c1
IC50 [1]: > 25 µM

fold induction at 48 h, 20 µM (CYP1A1 [8]): 1.02 | Ratio [9]: 3.35
SMILES: O=C1Nc2ccccc2/C1=C\c1ccccc1O
IC50 [1]: > 25 µM

fold induction at 48 h, 5 µM (CYP1A1 [4]): 1.26 | Ratio [5]: 6.8
SMILES: O=C1Nc2ccccc2/C1=C\c1ccccc1F
IC50 [1]: > 25 µM

Ratio [6]: 4.03 | fold induction at 48 h, 1 µM (CYP1A1 [7]): 2.48
SMILES: COc1ccccc1/C=C1/C(=O)Nc2ccccc21
IC50 [1]: > 25 µM

fold induction at 48 h, 7.5 µM (CYP1A1 [10]): 1.08 | Ratio [11]: 4.96
SMILES: CCc1ccc(/C=C2/C(=O)Nc3ccccc32)cc1
IC50 [1]: > 25 µM

Ratio [2]: 3.52 | fold induction at 48 h, 2.5 µM (CYP1A1 [3]): 1.2
SMILES: O=C1Nc2ccccc2/C1=C\c1ccc(F)cc1Cl
IC50 [1]: > 25 µM

SMILES: Cc1ccc(CC2C(=O)Nc3ccccc32)cc1 (configuration not stated)
IC50 [1]: > 25 µM

SMILES: N#Cc1ccc(/C=C2/C(=O)Nc3ccccc32)cc1
IC50 [1]: > 25 µM

fold induction at 48 h, 7.5 µM (CYP1A1 [10]): 1.07 | Ratio [11]: 3.05
SMILES: Cc1ccc(/C=C2/C(=O)Nc3ccccc32)cc1
IC50 [1]: > 25 µM

fold induction at 48 h, 5 µM (CYP1A1 [4]): 1.18 | Ratio [5]: 4.78
SMILES: COc1cccc(/C=C2/C(=O)N(C)c3ccccc32)c1
IC50 [1]: > 25 µM

fold induction at 48 h, 5 µM (CYP1A1 [4]): 1.13 | Ratio [5]: 3.88
SMILES: COc1cccc(/C=C2\Nc3ccccc3C2=O)c1
IC50 [1]: 21.2 µM

fold induction at 48 h, 20 µM (CYP1A1 [8]): 1.2 | Ratio [9]: 2.96
SMILES: O=C1Nc2ccccc2/C1=C\c1ccccc1C(F)(F)F
IC50 [1]: > 25 µM

pIC50 (MCF7 [13]): 4.98 | pIC50 (HCT-116): 5.24
SMILES: COc1cc(/C=C2/C(=O)Nc3ccccc32)cc(OC)c1
Ratio IC50 (MCF7 [12]): 4.1 | IC50 [1]: 16 µM | selectivity ratio [14]: 2.2 | pIC50 [15]: 4.63

Ratio [6]: 4.21 | fold induction at 48 h, 1 µM (CYP1A1 [7]): 1.26
SMILES: COc1cccc(/C=C2/C(=O)Nc3ccccc32)c1
IC50 [1]: > 25 µM

Ratio [2]: 4.61 | fold induction at 48 h, 2.5 µM (CYP1A1 [3]): 1.06
SMILES: O=C1Nc2ccccc2/C1=C\c1ccc2ccccc2c1
IC50 [1]: > 25 µM

fold induction at 48 h, 20 µM (CYP1A1 [8]): 1.01 | Ratio [9]: 2.08
SMILES: O=C1Nc2ccccc2/C1=C\c1ccncc1
IC50 [1]: > 25 µM

fold induction at 48 h, 5 µM (CYP1A1 [4]): 1.04 | Ratio [5]: 4.5
SMILES: COc1ccc(/C=C2/C(=O)Nc3ccccc32)cc1
IC50 [1]: > 25 µM

Ratio [6]: 4.33 | fold induction at 48 h, 1 µM (CYP1A1 [7]): 1.28
SMILES: O=C1Nc2ccccc2/C1=C\c1c[nH]c2ccccc12
IC50 [1]: > 25 µM

fold induction at 48 h, 5 µM (CYP1A1 [4]): 1.11 | Ratio [5]: 3.94
SMILES: O=C1Nc2ccccc2/C1=C\c1cccc(O)c1
IC50 [1]: > 25 µM

Ratio [6]: 5.09 | fold induction at 48 h, 1 µM (CYP1A1 [7]): 2.33
SMILES: COc1ccc(/C=C2/C(=O)Nc3cc(Cl)ccc32)cc1O
IC50 [1]: > 25 µM

fold induction at 48 h, 20 µM (CYP1A1 [8]): 1.64 | Ratio [9]: 5.69
SMILES: O=C1Nc2ccccc2/C1=C\c1ccc(F)cc1
IC50 [1]: > 25 µM

fold induction at 48 h, 7.5 µM (CYP1A1 [10]): 1.11 | Ratio [11]: 4.19
SMILES: O=C1Nc2ccccc2/C1=C\c1cccc(F)c1
IC50 [1]: > 25 µM

fold induction at 48 h, 7.5 µM (CYP1A1 [10]): 1.38 | Ratio [11]: 4.21
SMILES: COc1ccc(/C=C2\Nc3ccccc3C2=O)cc1O
IC50 [1]: > 25 µM

Ratio [6]: 3.21 | fold induction at 48 h, 1 µM (CYP1A1 [7]): 1.25
SMILES: COc1cccc(/C=C2/C(=O)Nc3cc(F)ccc32)c1
IC50 [1]: 9.8 µM

fold induction at 48 h, 20 µM (CYP1A1 [8]): 1.04 | Ratio [9]: 3.82
SMILES: O=C1Nc2ccccc2/C1=C\c1cc(O)cc(O)c1
IC50 [1]: > 25 µM

fold induction at 48 h, 5 µM (CYP1A1 [4]): 1.32 | Ratio [5]: 4
SMILES: COc1cc(/C=C2/C(=O)Nc3ccccc32)ccc1O
IC50 [1]: 14.6 µM

fold induction at 48 h, 5 µM (CYP1A1 [4]): 1.01 | Ratio [5]: 5.13
SMILES: O=C1Nc2ccccc2/C1=C\c1ccccc1
IC50 [1]: > 25 µM

fold induction at 48 h, 20 µM (CYP1A1 [8]): 1.78 | Ratio [9]: 2.23
SMILES: COc1cccc(CC2C(=O)Nc3ccccc32)c1 (configuration not stated)
IC50 [1]: > 25 µM
